Measured values reported in ChEMBL document CHEMBL5058577, “EUbOPEN Chemogenomics Library 2 (Multiplex)” (2022).

System: U2OS
Assay: Multiplex assay against U2OS
Format: toxicity, cell-based
Conditions: human
In short: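 Live cells were stained at seeding with Hoechst33342, BioTracker Green Microtubule Cytoskeleton Dye, MitoTracker Red and Annexin V Alexa Fluor 680, then imaged on a CQ1 microscope at 37°C and 5% CO2 after compound addition. CellPathfinder machine-learning gating split cells into Hoechst high-intensity objects or normal cells. Normal cells were split into healthy, pyknosed or fragmented nuclei, and pyknosed cells into mitotic or apoptotic. Tubulin, mitochondrial-mass and membrane-permeability phenotypes are per cents of healthy-nucleus cells.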

[1] = 12 h, 1 µM, compound concentration 1 uM, replicate 1
[2] = 12 h, 1 µM, compound concentration 1 uM, replicate 2
[3] = 12 h, 10 µM, compound concentration 10 uM, replicate 1
[4] = 12 h, 10 µM, compound concentration 10 uM, replicate 2
[5] = 24 h, 1 µM, compound concentration 1 uM, replicate 1
[6] = 24 h, 1 µM, compound concentration 1 uM, replicate 2
[7] = 24 h, 10 µM, compound concentration 10 uM, replicate 1
[8] = 24 h, 10 µM, compound concentration 10 uM, replicate 2
[9] = 48 h, 1 µM, compound concentration 1 uM, replicate 1
[10] = 48 h, 1 µM, compound concentration 1 uM, replicate 2
[11] = 48 h, 10 µM, compound concentration 10 uM, replicate 1
[12] = 48 h, 10 µM, compound concentration 10 uM, replicate 2

## C[C@@H]1C[C@H]2[C@@H]3CCC4=CC(=O)C=C[C@]4(C)[C@@]3(F)[C@@H](O)C[C@]2(C)[C@@]1(O)C(=O)CO [DEXAMETHASONE]
[1]
  Population Apoptotic (%): 77%
  Population Fragmented Nuclei (%): 21%
  Population Healthy Nuclei (%): 70%
  Population Hoechst High Intensity Objects (%): 2%
  Population Membrane Permeable-Phenotype (%): 2%
  Population Mitochondria Different-Phenotype (%): 0%
  Population Mitotic Cells (%): 22%
  Population Normal (%): 97%
  Population Pyknosed Nuclei (%): 7%
  Population Tubulin-Different-Phenotype (%): 1%
  Total Cell Count: 238
[2]
  Population Apoptotic (%): 80%
  Population Fragmented Nuclei (%): 20%
  Population Healthy Nuclei (%): 75%
  Population Hoechst High Intensity Objects (%): 0%
  Population Membrane Permeable-Phenotype (%): 4%
  Population Mitochondria Different-Phenotype (%): 1%
  Population Mitotic Cells (%): 20%
  Population Normal (%): 99%
  Population Pyknosed Nuclei (%): 4%
  Population Tubulin-Different-Phenotype (%): 3%
  Total Cell Count: 124
[3]
  Population Apoptotic (%): 80%
  Population Fragmented Nuclei (%): 20%
  Population Healthy Nuclei (%): 69%
  Population Hoechst High Intensity Objects (%): 2%
  Population Membrane Permeable-Phenotype (%): 6%
  Population Mitochondria Different-Phenotype (%): 1%
  Population Mitotic Cells (%): 19%
  Population Normal (%): 97%
  Population Pyknosed Nuclei (%): 9%
  Population Tubulin-Different-Phenotype (%): 2%
  Total Cell Count: 319
[4]
  Population Apoptotic (%): 84%
  Population Fragmented Nuclei (%): 16%
  Population Healthy Nuclei (%): 76%
  Population Hoechst High Intensity Objects (%): 0%
  Population Membrane Permeable-Phenotype (%): 7%
  Population Mitochondria Different-Phenotype (%): 2%
  Population Mitotic Cells (%): 15%
  Population Normal (%): 100%
  Population Pyknosed Nuclei (%): 7%
  Population Tubulin-Different-Phenotype (%): 3%
[5]
  Population Apoptotic (%): 96%
  Population Fragmented Nuclei (%): 19%
  Population Healthy Nuclei (%): 71%
  Population Hoechst High Intensity Objects (%): 2%
  Population Membrane Permeable-Phenotype (%): 4%
  Population Mitochondria Different-Phenotype (%): 2%
  Population Mitotic Cells (%): 4%
  Population Normal (%): 97%
  Population Pyknosed Nuclei (%): 8%
  Population Tubulin-Different-Phenotype (%): 2%
  Total Cell Count: 288
[6]
  Population Apoptotic (%): 90%
  Population Fragmented Nuclei (%): 18%
  Population Healthy Nuclei (%): 73%
  Population Membrane Permeable-Phenotype (%): 6%
  Population Mitochondria Different-Phenotype (%): 0%
  Population Mitotic Cells (%): 9%
  Population Pyknosed Nuclei (%): 7%
  Population Tubulin-Different-Phenotype (%): 4%
[7]
  Population Apoptotic (%): 82%
  Population Fragmented Nuclei (%): 17%
  Population Healthy Nuclei (%): 74%
  Population Hoechst High Intensity Objects (%): 1%
  Population Membrane Permeable-Phenotype (%): 6%
  Population Mitochondria Different-Phenotype (%): 0%
  Population Mitotic Cells (%): 17%
  Population Normal (%): 98%
  Population Pyknosed Nuclei (%): 7%
  Population Tubulin-Different-Phenotype (%): 2%
  Total Cell Count: 378
[8]
  Population Apoptotic (%): 75%
  Population Fragmented Nuclei (%): 14%
  Population Healthy Nuclei (%): 79%
  Population Hoechst High Intensity Objects (%): 0%
  Population Mitochondria Different-Phenotype (%): 2%
  Population Mitotic Cells (%): 25%
  Population Normal (%): 99%
  Population Pyknosed Nuclei (%): 5%
  Total Cell Count: 219
[9]
  Population Apoptotic (%): 84%
  Population Fragmented Nuclei (%): 20%
  Population Healthy Nuclei (%): 72%
  Population Hoechst High Intensity Objects (%): 1%
  Population Membrane Permeable-Phenotype (%): 1%
  Population Mitochondria Different-Phenotype (%): 1%
  Population Mitotic Cells (%): 16%
  Population Normal (%): 98%
  Population Pyknosed Nuclei (%): 6%
  Population Tubulin-Different-Phenotype (%): 0%
  Total Cell Count: 391
[10]
  Population Apoptotic (%): 71%
  Population Fragmented Nuclei (%): 17%
  Population Healthy Nuclei (%): 74%
  Population Hoechst High Intensity Objects (%): 2%
  Population Membrane Permeable-Phenotype (%): 3%
  Population Mitochondria Different-Phenotype (%): 3%
  Population Mitotic Cells (%): 28%
  Population Normal (%): 97%
  Population Pyknosed Nuclei (%): 7%
  Population Tubulin-Different-Phenotype (%): 4%
  Total Cell Count: 186
[11]
  Population Apoptotic (%): 92%
  Population Fragmented Nuclei (%): 14%
  Population Healthy Nuclei (%): 77%
  Population Hoechst High Intensity Objects (%): 2%
  Population Membrane Permeable-Phenotype (%): 4%
  Population Mitochondria Different-Phenotype (%): 1%
  Population Mitotic Cells (%): 7%
  Population Normal (%): 97%
  Population Pyknosed Nuclei (%): 8%
  Population Tubulin-Different-Phenotype (%): 1%
  Total Cell Count: 497
[12]
  Population Apoptotic (%): 86%
  Population Fragmented Nuclei (%): 16%
  Population Healthy Nuclei (%): 76%
  Population Membrane Permeable-Phenotype (%): 5%
  Population Mitochondria Different-Phenotype (%): 0%
  Population Mitotic Cells (%): 13%
  Population Pyknosed Nuclei (%): 7%
  Total Cell Count: 294
